Source: PubChem BioAssay (several laboratories)
LEDGF integ inh – blockers of LEDGF/p75-dependent integrase strand transfer – biochemical, TR-FRET, high throughput, primary screen; HIV-1 integrase (with human LEDGF/p75); TR-FRET IN-LEDGF/p75 DNA integration, Eu/Cy5; inhibition, % at 3.7 µM; actives 0.64% (n = 370,000); AID 743269, 2014;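 active = inhibition above the screen-wide mean plus 3 SD, cut at about 13% in these data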;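 note: signal is the Cy5 over europium emission ratio at 671 and 618 nm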
UHRF1 binding – UHRF1 methylated DNA binding inhibitors, primary screen, counter-screen for MBD2 inhibitor project, biochemical, TR-FRET, human UHRF1, single concentration; E3 ubiquitin-protein ligase UHRF1 (Homo sapiens), Q96T88; UHRF1 binding to methylated oligo; inhibition, % at 4.4 µM; actives 0.75% (n = 370,000); in the data active = inhibition above about 21%;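 note: UHRF1 SRA domain binding a hemimethylated CpG hairpin DNA probe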
MBD2 DNA inh – inhibitors of MBD2 binding to methylated DNA, primary screen, biochemical, TR-FRET, DNA-binding domain, human | Methyl-CpG-binding domain protein 2 (Homo sapiens), Q9UBB5 | MBD2 binding to methylated oligonucleotide | inhibition, % at 4.4 µM | actives 0.31% (n = 370,000) | AID 686964, 2013; in the data active = inhibition above about 13%
CASP6 VEID inh – human caspase-6 inhibitors, primary screen, biochemical, VEID-R110 fluorescence, single point, set 2; inhibition, % at 12.5 µM; purified caspase-6, Z-VEID-R110 cleavage fluorescence; AID 686996, 2013; actives 0.53% (n = 350,000);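 active = mean inhibition across replicates at least about 35%, with every replicate also reaching that limit, limit read from the data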
TDP2 absorb – human TDP2 enzyme inhibitors, primary screen, biochemical, epi absorbance, recombinant enzyme. Tyrosyl-DNA phosphodiesterase 2 (Homo sapiens), O95551. T5PNP hydrolysis, p-nitrophenol absorbance 415 nm. inhibition, % at 12.8 µM. actives 0.34% (n = 370,000);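 active = inhibition above the mean of all tested compounds plus 3 SD, set per campaign, cut at about 25% in these data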
Target sequence (O95551 whole entry, looked up): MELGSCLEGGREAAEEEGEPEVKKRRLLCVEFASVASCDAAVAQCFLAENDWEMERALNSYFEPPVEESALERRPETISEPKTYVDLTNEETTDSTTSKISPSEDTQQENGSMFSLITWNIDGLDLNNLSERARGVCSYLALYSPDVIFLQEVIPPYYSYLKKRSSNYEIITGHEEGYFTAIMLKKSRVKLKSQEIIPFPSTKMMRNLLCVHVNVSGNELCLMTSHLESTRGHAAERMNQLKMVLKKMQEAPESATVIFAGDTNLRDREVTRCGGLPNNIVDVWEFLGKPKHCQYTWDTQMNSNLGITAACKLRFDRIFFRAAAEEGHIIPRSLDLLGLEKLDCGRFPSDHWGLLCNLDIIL
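Test system: human TDP2 enzyme; Input: 120 nM TDP2 per well; Buffer or medium: Mg2+-containing Tris-HCl buffer, pH 7.5; Reagent: 5 mM T5PNP; Dosing: 12.8 µM single point, 1% DMSO; Incubation: reaction 2 h, 37 °C; Detection: p-Nitrophenol epi absorbance; Read-out: % inhibition relative to enzyme-containing and enzyme-free wells; Replicates: single well per compound.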
NSD2 HMT inh – NSD2 histone methyltransferase inhibitors, primary screen, biochemical, AlphaScreen, single concentration, set 2 | Histone-lysine N-methyltransferase NSD2 (Homo sapiens), O96028 | NSD2 peptide methylation, 120 min | inhibition, % at 12.5 µM | actives 0.54% (n = 310,000) | AID 743445, 2014; in the data active = inhibition above about 50%
IN multimer up – HIV-1 IN multimer formation enhancers, counter-screen for LEDGF/p75 integration inhibitor project, biochemical, TR-FRET | actives 17% (n = 2,000) | TR-FRET HIV-1 integrase multimerization | activation, % at 7.7 µM | shares compounds with LEDGF integ inh; in the data active = activation above about 8.9%
TRFRET interf – TR-FRET optical interference artefacts, confirmation, artefact control for LEDGF/p75-dependent integration inhibitor project, biochemical, HIV-1 IN multimerization; inhibition, % at 7.7 µM; AID 1053135, 2014; TR-FRET optical interference counterscreen; 2,000 tested, under 10 active; shares compounds with LEDGF integ inh;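 active = inhibition above the mean over all tested compounds plus 3 SD, which no compound reached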
LEDGF integ conf – inhibitors of HIV-1 IN-LEDGF/p75 DNA integration, confirmation, biochemical, TR-FRET | inhibition, % at 3.7 µM | actives 36% (n = 2,000) | TR-FRET LEDGF/p75-dependent HIV-1 integration | shares compounds with LEDGF integ inh; in the data active = inhibition above about 14%
Hits are given with their value; - = inactive; . = no result given. A selection: hits, their analogues and other compounds. The true share with any hit is near 1.8%.

SMILES | LEDGF integ inh | UHRF1 binding | MBD2 DNA inh | CASP6 VEID inh | TDP2 absorb | NSD2 HMT inh | IN multimer up | TRFRET interf | LEDGF integ conf
C[C@@H]1CN([C@@H](C)CO)C(=O)Cc2cc(NC(=O)Nc3ccc(F)cc3)ccc2O[C@H]1CN(C)S(=O)(=O)c1ccccc1 | . | . | . | - | . | . | . | . | .
Cc1cc(C(=O)CN2c3cccc4cccc(c34)S2(=O)=O)c(C)n1C | 20 | - | - | - | - | - | - | - | -
CCOC(=O)c1ccc(NC2=CC(=O)C(=O)c3ccccc32)cc1 | - | - | - | . | - | - | . | . | .
COc1ccc(CSc2nncn2N)cc1Br | - | - | - | . | - | - | . | . | .
O=[N+]([O-])c1ccc(N/N=C/c2ccc(O)c(O)c2O)c(S(=O)(=O)N2CCOCC2)c1 | 49.8 | - | - | - | - | - | - | - | 36.0
CC(C)(C)c1ccc(C(=O)N/C(=C\c2ccco2)C(=O)Nc2ccccc2C(=O)O)cc1 | 20 | - | - | - | - | - | - | - | 26
CC1=CC(C)(C)NC(=S)N1c1ccc(C)cc1 | 20.7 | - | - | . | - | - | - | - | -
CN(C)CC(=O)Nc1ccc2c(c1)[C@H]1C[C@@H](CC(=O)NCc3cccc(F)c3)O[C@H](CO)[C@H]1O2 | . | . | . | - | . | . | . | . | .
O=C1CN(C(=O)COc2ccc(F)cc2Cl)c2ccccc2N1 | 23.5 | - | - | - | - | - | - | - | -
CCS(=O)(=O)Nc1ccc2c(c1)C(=O)N(C)C[C@@H](OC)[C@H](C)CN(CCC(F)(F)F)[C@H](C)CO2 | . | . | . | - | . | . | . | . | .
COc1ccccc1NC=C1C(=O)OC(C)(C)OC1=O | - | - | - | . | - | - | . | . | .
Cc1cc(-c2n[nH]c(=S)n2/N=C/c2cccs2)n[nH]1 | 37.6 | - | - | - | - | - | - | - | -
O=C(NCC1CC1)c1cccc2c1C(=O)c1ccc(N3CCCC3)cc1S2(=O)=O | 27 | - | - | - | - | . | - | - | -
O=S(=O)(O)c1cc(O)c(N=Nc2ccc(O)cc2O)c2ccccc12 | 32 | - | - | 52 | - | 92 | 95 | - | 40
COc1ccc(-c2ccc3c(c2)[C@H]2[C@H](CCN2C(=O)Cc2cccnc2)[C@@H](CO)N3C)cc1 | . | . | . | - | . | . | . | . | .
COc1cc(/C=N/Nc2ccc(C(=O)O)cc2)cc(OC)c1OC | - | - | - | - | - | - | . | . | .
CCC(CC)C(=O)N(C)c1c(C)nc2c(OCc3ccc(F)c(F)c3)cccn12 | 21 | - | - | . | - | - | - | - | -
C[C@H](CO)N1C[C@H](C)[C@H](CN(C)C(=O)C2CC2)Oc2ncc(-c3ccccc3F)cc2C1=O | . | . | . | - | . | . | . | . | .
Cc1cccc(N=C2NC(=O)/C(=C/C=C/c3ccco3)S2)c1 | 25.8 | - | - | - | - | - | - | - | 54.7
CCOC(=O)c1ccc(N=Nc2c(C)[nH]n(-c3ccccc3)c2=O)cc1 | - | - | - | - | - | - | . | . | .
Oc1ccc(/C=N/N=C/c2ccc(O)c(O)c2)cc1O | 75 | - | - | 68 | - | . | 32 | - | 90
